# Columns and labels:
# [1] = biological target: Sigma non-opioid intracellular receptor 1 (Homo sapiens, UniProt Q99720); assay: Displacement of [3H]-(+)-pentazocine from human sigma1 receptor transfected in HEK293 cells after 120 mins by liquid scintillation counting analysis; format: cell-based
# [2] = Displacement of [3H]-Di-o-tolyguanidine from guinea pig sigma2 receptor after 120 mins by liquid scintillation counting analysis; parameters: species or system Cavia porcellus
# [3] = Kinetic solubility of the compound; format: physicochemical; settings: read-out: Kinetic_solubility
# Method in brief: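 Kinetic solubility: compound solution at 1% DMSO in phosphate buffer, pH 7.4, quantified by HPLC.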
# Sigma non-opioid intracellular receptor 1, sequence (Q99720 whole entry): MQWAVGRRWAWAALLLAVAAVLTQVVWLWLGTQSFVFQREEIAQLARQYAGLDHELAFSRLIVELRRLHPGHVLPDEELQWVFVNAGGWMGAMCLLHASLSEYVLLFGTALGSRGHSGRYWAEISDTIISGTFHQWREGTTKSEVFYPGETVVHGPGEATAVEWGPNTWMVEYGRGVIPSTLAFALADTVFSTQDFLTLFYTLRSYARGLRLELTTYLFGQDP
Structure (SMILES),Ki [1] [nM],Ki [2] [nM],solubility kinetic [3] [µM]
CCCCCc1ccc2c(c1)[C@H]1OCCC[C@H]1[C@@H](C1CCCCC1)N2 (racemic),43,–,–
CC(C)CCOc1ccc2c(c1)[C@H]1OCCC[C@H]1[C@@H](C1CCCCC1)N2 (racemic),52,–,–
Clc1cccc(Oc2ccc3c(c2)[C@H]2OCCC[C@H]2[C@@H](C2CCCCC2)N3)c1 (racemic),377,1000,–
Clc1cccc(Oc2ccc3c(c2)[C@H]2OCCC[C@H]2[C@H](C2CCCCC2)N3)c1 (racemic),> 1000,1000,–
Clc1ccccc1Oc1ccc2c(c1)[C@H]1OCCC[C@H]1[C@@H](C1CCCCC1)N2 (racemic),> 1000,1000,–
Clc1ccc(Oc2ccc3c(c2)[C@H]2OCCC[C@H]2[C@@H](C2CCCCC2)N3)cc1Cl (racemic),79,1000,–
c1ccc(Oc2ccc3c(c2)[C@H]2OCCC[C@H]2[C@@H](C2CCCCC2)N3)cc1 (racemic),> 1000,1000,–
c1ccc2c(c1)N[C@H](C1CCCCC1)[C@@H]1CCCO[C@H]21 (racemic),> 1000,1000,–
CCCCc1ccc2c(c1)[C@H]1OCCC[C@H]1[C@@H](C1CCCCC1)N2 (racemic),> 1000,1000,–
CCCCOc1ccc2c(c1)[C@H]1OCCC[C@H]1[C@@H](C1CCCCC1)N2 (racemic),178,1000,–
Fc1ccc(COc2ccc3c(c2)[C@H]2OCCC[C@H]2[C@@H](C2CCCCC2)N3)cc1 (racemic),> 1000,1000,–
c1cc2c(cc1C1CCCCC1)[C@H]1OCCC[C@H]1[C@@H](C1CCCCC1)N2 (racemic),> 1000,1000,–
c1ccc(-c2ccc3c(c2)[C@H]2OCCC[C@H]2[C@@H](C2CCCCC2)N3)cc1 (racemic),> 1000,1000,–
CCCNS(=O)(=O)c1ccc2c(c1)[C@H]1OCCC[C@H]1[C@@H](C1CCCCC1)N2 (racemic),> 1000,1000,–
O=C(Nc1ccc2c(c1)[C@H]1OCCC[C@H]1[C@@H](C1CCCCC1)N2)c1ccccc1 (racemic),> 1000,1000,–
Clc1ccc(Oc2ccc3c(c2)[C@H]2OCC[C@H]2[C@@H](C2CCCCC2)N3)cc1 (racemic),302,1000,–
CCCCCc1ccc2c(c1)[C@H]1OCC[C@H]1[C@@H](C1CCCCC1)N2 (racemic),245,1000,–
Clc1ccc(Oc2ccc3c(c2)[C@H]2OCCC[C@H]2[C@@H](C2CCCCC2)N3)cc1 (racemic),194,> 1000,< 0.4
Clc1ccc(Oc2ccc3c(c2)[C@H]2OCCC[C@H]2[C@H](C2CCCCC2)N3)cc1 (racemic),> 1000,1000,–
O=C(CCCN1CCC(O)(c2ccc(Cl)cc2)CC1)c1ccc(F)cc1 [HALOPERIDOL],–,1000,–

# Source: ChEMBL document CHEMBL2331108, “Synthesis and biological evaluation of a new series of hexahydro-2H-pyrano[3,2-c]quinolines as novel selective σ1 receptor ligands” (J Med Chem, 2013)
